ChEMBL document CHEMBL1122886, “Nucleoside conjugates. 6. Synthesis and comparison of antitumor activity of 1-beta-D-arabinofuranosylcytosine conjugates of corticosteroids and selected lipophilic alcohols” (1985)

Legend:
[1] = species: Mus musculus; assay: Dose producing greatest increase in life span of mice bearing lymphoid leukemia, treatment schedule is 1-5 qd.; assay type: functional
How it was run: (§1)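 C3D2F1/J mice (C3H/HEJ female × DBA/2J male), groups of six, av wt 25 g, inoculated ip with 1 × 10^6 L1210 cells. Daily ip treatment (qd 1-5 or qd 1-9) started 24 h after inoculation, over a wide dose range. Mice observed daily until death or 45 days. ILS = (T/C − 1) × 100. Active range is doses giving ILS ≥25%; optimum dose gives the greatest ILS.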

[2] = system: L1210; assay: In vitro cytotoxicity with cleavage by phosphodiesterase-I concentration for 50% loss of viability was determined at 72 hours.; assay type: functional; settings: Mus musculus, L1210, 72 h; read-out: ED50 (the source's name)
[3] = species: Mus musculus; assay: Number of animals survived after 30-days in mice bearing lymphoid leukemia, treatment schedule is 1-5 qd.; assay type: functional; how it was run: as §1
[4] = system: L1210; assay: Percent hydrolysis by phosphodiesterase I at 24-h incubation after 30-minutes incubation.; assay type: functional, Mus musculus
[5] = species: Mus musculus; assay: Percent increase in life span in mice bearing lymphoid leukemia, treatment schedule is 1-5 qd.; assay type: functional; how it was run: as §1
[6] = species: Mus musculus; assay: Weight change observed on day 8 in mice bearing lymphoid leukemia, treatment schedule is 1-5 qd.; assay type: functional
How it was run: (§2)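 C3D2F1/J mice (C3H/HEJ female × DBA/2J male), groups of six, average weight 25 g, were inoculated ip with 1 × 10^6 L1210 cells. Ip treatment began 24 h after inoculation, daily on days 1-5 or 1-9, over a wide dose range. Mice were observed daily until death or 45 days. Body-weight change was recorded, and ILS was calculated as (T/C − 1) × 100.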

[7] = system: Mus musculus; assay: Dose producing greatest increase in life span >/=25% in mice bearing lymphoid leukemia, treatment schedule is 1-5 qd; 40-60 [mg(umol)/kg] /day; assay type: functional; how it was run: as §1
[8] = system: Mus musculus; assay: Dose producing greatest increase in life span >/=25% in mice bearing lymphoid leukemia, treatment schedule is 1-5 qd; 20-60 [mg(umol)/kg] /day; assay type: functional; how it was run: as §1
[9] = system: Mus musculus; assay: Dose producing greatest increase in life span >/=25% in mice bearing lymphoid leukemia, treatment schedule is 1-5 qd; 20-80 [mg(umol)/kg] /day; assay type: functional; how it was run: as §1
[10] = system: Mus musculus; assay: In Vivo Antitumor activity against intraperitoneally inoculated L1210 Lymphoid leukemic mice. Percent increase in life span. Treatment schedule is 1-9 qd.; assay type: functional; how it was run: as §1
[11] = system: Mus musculus; assay: Dose producing greatest increase in life span >/=25% in mice bearing lymphoid leukemia, treatment schedule is 1-9 qd; 40-80 [mg(umol)/kg] /day; assay type: functional; how it was run: as §1
[12] = system: Mus musculus; assay: In vivo antitumor activity against intraperitoneally inoculated L1210 lymphoid leukemic mice (Weight change observed on day 8.Treatment schedule is 1-9 qd); assay type: functional; how it was run: as §2
[13] = system: Mus musculus; assay: In vivo antitumor activity against intraperitoneally inoculated L1210 Lymphoid leukemic mice (Dose producing greatest increase in life span, treatment schedule is 1- 9 qd); assay type: functional; how it was run: as §1
[14] = system: Mus musculus; assay: In Vivo Antitumor activity against intraperitoneally inoculated L1210 Lymphoid leukemic mice. Number of animals survived after 30-days. Treatment schedule is 1-9 qd.; assay type: functional; how it was run: as §1
[15] = system: Mus musculus; assay: Dose producing greatest increase in life span >/=25% in mice bearing lymphoid leukemia, treatment schedule is 1-5 qd; 5-80 [mg(umol)/kg] /day; assay type: functional; how it was run: as §1
[16] = system: Mus musculus; assay: Dose producing greatest increase in life span >/=25% in mice bearing lymphoid leukemia, treatment schedule is 1-9 qd; 5-20 [mg(umol)/kg] /day; assay type: functional; how it was run: as §1
[17] = species: Mus musculus; assay: Number of animals survived after 30-days in mice bearing lymphoid leukemia, treatment schedule is 1-9 qd.; assay type: functional; how it was run: as §1
[18] = species: Mus musculus; assay: Percent increase in life span in mice bearing lymphoid leukemia, treatment schedule is 1-9 qd.; assay type: functional; how it was run: as §1

| SMILES | Optimal dose [1] | EC50 [2] | 30 day survivors [3] | Hydrolysis [4] | ILS [5] | Weight change [6] | other results |
| --- | --- | --- | --- | --- | --- | --- | --- |
| Nc1ccn([C@@H]2O[C@H](COP(=O)(O)OCCC34CC5CC(CC(C5)C3)C4)[C@@H](O)[C@@H]2O)c(=O)n1 | 40 mg/kg/day | 310 nM | 0 | 25% | 18% | 0.87 g mouse-1 on day 8 | – |
| CCCCCCCCCCCCCCCCOP(=O)(O)OC[C@H]1O[C@@H](n2ccc(N)nc2=O)[C@@H](O)[C@@H]1O | 20 mg/kg/day | 16500 nM | – | 0% | -22% | -4.75 g mouse-1 on day 8 | No. of survivors [3]: 0 |
| CC12CCC(=O)C=C1CCC1C2C(=O)CC2(C)C1CC[C@]2(O)C(=O)COP(=O)(O)OP(=O)(O)OC[C@H]1OC(n2ccc(N)nc2=O)[C@@H](O)[C@@H]1O (stereo partly drawn) | 40 mg/kg/day | 80 nM | 0 | 100% | 36% | -0.78 g mouse-1 on day 8 | Active dose range [7]: 40 mg/kg/day |
| Nc1ccn([C@@H]2O[C@H](COP(=O)(O)O)[C@@H](O)[C@H]2O)c(=O)n1 | – | 50 nM | – | – | – | – | – |
| CC12CCC(=O)C=C1CCC1C2CCC2(C)C1CC[C@@H]2C(=O)COP(=O)(O)OP(=O)(O)OC[C@H]1OC(n2ccc(N)nc2=O)[C@@H](O)[C@@H]1O (stereo partly drawn) | 20 mg/kg/day | 160 nM | 0 | 100% | 22% | -3.73 g mouse-1 on day 8 | – |
| CC12CCC(=O)C=C1CCC1C2CCC2(C)C1CC[C@]2(O)C(=O)COP(=O)(O)OP(=O)(O)OC[C@H]1OC(n2ccc(N)nc2=O)[C@@H](O)[C@@H]1O (stereo partly drawn) | 60 mg/kg/day | 20 nM | 0 | 100% | 33% | -2.15 g mouse-1 on day 8 | Active dose range [8]: 20 mg/kg/day |
| CC12CCC(=O)C=C1CCC1C2C(O)CC2(C)C1CC[C@@H]2C(=O)COP(=O)(O)OP(=O)(O)OC[C@H]1OC(n2ccc(N)nc2=O)[C@@H](O)[C@@H]1O (stereo partly drawn) | 60 mg/kg/day | 90 nM | 0 | 100% | 95% | -0.45 g mouse-1 on day 8 | Active dose range [9]: 20 mg/kg/day; ILS [10]: 152%; Active dose range [11]: 40 mg/kg/day; Weight change [12]: -1.95 g mouse-1 on day 8; Optimal dose [13]: 80 mg/kg/day; 30 day survivors [14]: 2 |
| C[C@]12C[C@H](O)[C@H]3[C@@H](CCC4=CC(=O)CC[C@@]43C)[C@@H]1CC[C@@H]2C(=O)COP(=O)(O)O.Nc1ccn([C@@H]2O[C@H](COP(=O)(O)O)[C@@H](O)[C@@H]2O)c(=O)n1 | – | 80 nM | – | – | – | – | – |
| Nc1ccn(C2O[C@H](COP(=O)(O)OCC34CC5CC(CC(C5)C3)C4)[C@@H](O)[C@@H]2O)c(=O)n1 (stereo partly drawn) | – | 1250 nM | – | 9% | – | – | – |
| CC12CC(O)C3C4C=CC(=O)C=C4CCC3C1CC[C@]2(O)C(=O)COP(=O)(O)OP(=O)(O)OC[C@H]1OC(n2ccc(N)nc2=O)[C@@H](O)[C@@H]1O (stereo partly drawn) | – | – | – | – | 116% | – | – |
| Nc1ccn(C2O[C@H](COP(=O)(O)OCC3CCCCC3)[C@@H](O)[C@@H]2O)c(=O)n1 (stereo partly drawn) | 40 mg/kg/day | 7000 nM | 0 | 0% | -5% | -0.67 g mouse-1 on day 8 | – |
| Nc1ccn(C2O[C@H](COP(=O)(O)OCCCl)[C@@H](O)[C@@H]2O)c(=O)n1 (stereo partly drawn) | – | 3130 nM | – | 2% | – | – | – |
| CC12CCC(=O)C=C1CCC1C2C(O)CC2(C)C1CC[C@]2(O)C(=O)COP(=O)(O)OP(=O)(O)OC[C@H]1OC(n2ccc(N)nc2=O)[C@@H](O)[C@@H]1O (stereo partly drawn) | – | – | – | – | 86% | – | – |
| Nc1ccn([C@@H]2O[C@H](CO)[C@@H](O)[C@@H]2O)c(=O)n1 [CYTARABINE] | 9.2 mg/kg/day | 190 nM | 1 | – | 63% | -2.66 g mouse-1 on day 8 | Active dose range [15]: 5 mg/kg/day; Weight change [12]: -4.56 g mouse-1 on day 8; Optimal dose [13]: 9.2 mg/kg/day; Active dose range [16]: 5 mg/kg/day; 30 day survivors [17]: 1; ILS [18]: 138% |
| Nc1ccn(C2O[C@H](COP(=O)(O)OP(=O)(O)OCC3CCCCC3)[C@@H](O)[C@@H]2O)c(=O)n1 (stereo partly drawn) | – | 5600 nM | – | 80% | – | – | – |
| CCCCCCCCCCCCCCCCOP(=O)(O)OP(=O)(O)OC[C@H]1OC(n2ccc(N)nc2=O)[C@@H](O)[C@@H]1O (stereo partly drawn) | 40 mg/kg/day | 4300 nM | 0 | 80% | 38% | 2.92 g mouse-1 on day 8 | Active dose range [8]: 20 mg/kg/day |
